Activity calls are given as the source filed them. The rule behind the calls is not given here.
Experiments:
Androgen receptor = molecular target: T1, Androgen receptor (Homo sapiens, UniProt P10275); assay: Binding affinity to androgen receptor (unknown origin) by fluorescence assay
T1 sequence (P10275 whole entry): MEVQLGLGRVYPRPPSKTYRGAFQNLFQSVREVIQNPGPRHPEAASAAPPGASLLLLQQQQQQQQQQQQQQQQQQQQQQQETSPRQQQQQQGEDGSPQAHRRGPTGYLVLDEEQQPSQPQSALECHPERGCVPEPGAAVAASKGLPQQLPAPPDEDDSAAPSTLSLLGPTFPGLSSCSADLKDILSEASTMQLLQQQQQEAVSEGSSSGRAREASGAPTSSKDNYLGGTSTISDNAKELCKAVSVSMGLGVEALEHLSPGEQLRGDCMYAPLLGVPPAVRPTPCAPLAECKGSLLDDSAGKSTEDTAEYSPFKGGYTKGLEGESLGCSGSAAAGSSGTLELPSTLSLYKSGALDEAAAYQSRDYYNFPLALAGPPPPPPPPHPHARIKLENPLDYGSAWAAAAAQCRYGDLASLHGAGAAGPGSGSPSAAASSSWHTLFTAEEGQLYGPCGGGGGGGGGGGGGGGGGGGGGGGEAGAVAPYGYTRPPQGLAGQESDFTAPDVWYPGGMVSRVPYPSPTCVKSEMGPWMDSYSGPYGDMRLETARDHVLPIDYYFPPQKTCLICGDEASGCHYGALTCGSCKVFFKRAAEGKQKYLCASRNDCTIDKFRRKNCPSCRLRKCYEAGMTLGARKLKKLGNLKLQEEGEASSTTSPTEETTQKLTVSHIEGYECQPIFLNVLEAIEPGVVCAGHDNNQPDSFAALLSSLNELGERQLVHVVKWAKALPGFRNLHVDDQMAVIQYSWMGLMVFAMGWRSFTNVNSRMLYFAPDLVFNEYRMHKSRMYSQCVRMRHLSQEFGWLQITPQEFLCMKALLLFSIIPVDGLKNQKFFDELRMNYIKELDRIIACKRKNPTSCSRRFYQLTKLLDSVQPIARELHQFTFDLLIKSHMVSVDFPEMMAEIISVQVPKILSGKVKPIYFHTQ
Procedure, shortened: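 Fluorescence polarization competition between test compound and a fluorescently labeled ligand for binding to full-length receptor or its ligand binding domain. IC50 was fit to the signal by four-parameter logistic equation. Ki = IC50/(1 + ligand concentration/Kd) (Cheng–Prusoff).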

Glucocorticoid receptor [1] = molecular target: T2, Glucocorticoid receptor (Homo sapiens, UniProt P04150); assay: Transrepression activity at glucocorticoid receptor in human A549 cells assessed as inhibition of IL1beta-stimulated NFkappaB-dependent E-selectin transcription by luciferase reporter gene assay; format: cell-based
T2 sequence (P04150 whole entry): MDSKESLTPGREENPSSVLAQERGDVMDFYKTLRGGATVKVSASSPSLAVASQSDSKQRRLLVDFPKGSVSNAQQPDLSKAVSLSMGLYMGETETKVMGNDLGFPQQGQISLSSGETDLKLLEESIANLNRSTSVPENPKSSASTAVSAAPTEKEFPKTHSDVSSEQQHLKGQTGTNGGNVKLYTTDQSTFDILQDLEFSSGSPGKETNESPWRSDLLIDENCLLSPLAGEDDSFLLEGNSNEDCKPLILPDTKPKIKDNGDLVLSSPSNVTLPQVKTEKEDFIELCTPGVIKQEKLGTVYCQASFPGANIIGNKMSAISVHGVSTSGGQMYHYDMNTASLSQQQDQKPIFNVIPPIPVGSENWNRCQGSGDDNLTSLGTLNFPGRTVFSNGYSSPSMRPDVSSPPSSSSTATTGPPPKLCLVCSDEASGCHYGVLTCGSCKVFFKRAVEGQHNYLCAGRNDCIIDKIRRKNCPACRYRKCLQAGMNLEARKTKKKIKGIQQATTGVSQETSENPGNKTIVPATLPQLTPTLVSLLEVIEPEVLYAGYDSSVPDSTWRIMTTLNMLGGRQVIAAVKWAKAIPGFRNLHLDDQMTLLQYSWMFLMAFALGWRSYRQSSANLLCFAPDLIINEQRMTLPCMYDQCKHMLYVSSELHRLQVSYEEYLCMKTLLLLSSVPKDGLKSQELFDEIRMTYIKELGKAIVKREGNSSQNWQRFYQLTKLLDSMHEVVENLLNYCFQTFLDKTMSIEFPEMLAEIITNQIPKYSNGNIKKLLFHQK

Glucocorticoid receptor [2] = molecular target: T2, Glucocorticoid receptor; assay: Binding affinity to glucocorticoid receptor (unknown origin) by fluorescence assay
[3] = molecular target: T3, Glucocorticoid receptor (Homo sapiens) (UniProt P04150); assay: Partial agonist activity at glucocorticoid receptor (unknown origin) by fluorescence assay
T3 sequence (whole entry): T2 sequence (P04150 whole entry)

[4] = molecular target: T3, Glucocorticoid receptor (Homo sapiens); assay: Transrepression activity at glucocorticoid receptor in human A549 cells assessed as inhibition of PMA-stimulated AP1 response element by luciferase reporter gene assay relative to dexamethasone; format: cell-based
Procedure, shortened: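 Transrepression of AP-1 was run in A549 lung epithelial cells. […] Values are means of two or more experiments in triplicate.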

[5] = molecular target: T3, Glucocorticoid receptor (Homo sapiens); assay: Transrepression activity at glucocorticoid receptor in human A549 cells assessed as inhibition of IL1beta-stimulated NFkappaB-dependent E-selectin transcription by luciferase reporter gene assay relative to dexamethasone; format: cell-based
Procedure, shortened: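 In A549 lung epithelial cells, NFkB activity was induced with IL-1β (0.5 ng/ml). Inhibition was quantitated as decreased luciferase activity. […] Values are means of two or more experiments in triplicate.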

[6] = molecular target: T3, Glucocorticoid receptor (Homo sapiens); assay: Transactivation activity at glucocorticoid receptor ligand binding domain (unknown origin) expressed in human Hela cells co-expressing GAL4 DNA binding domain assessed as NP-1-stimulated GRE activation by luciferase reporter gene assay relative to dexamethasone; format: cell-based
Procedure, shortened: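 HeLa line (NP-1) stably transfected with a GR-LBD chimera cloned into a GAL4 luciferase reporter was run in agonist mode. Direct GR-LBD activation was read as increased luciferase activity. […] Values are means of two or more experiments in triplicate.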

Row | Ki (Androgen receptor) [nM] | EC50 (Glucocorticoid receptor [1]) [nM] | Ki (Glucocorticoid receptor [2]) [nM] | Activity [3] | Efficacy [4] [%] | Efficacy [5] [%] | Efficacy [6] [%] | SMILES
1 | > 5000 | 7.6 | 0.64 | Active | 74 | 86 | 24 | CC(C)(CNS(=O)(=O)CC(F)(F)F)[C@@H](c1ccccc1)c1ccc2c(cnn2-c2ccc(F)cc2)c1
2 | > 5000 | 6.85 | 0.81 |  | 91 | 90 | 65 | CC(C)(CNC(=O)CC(F)(F)F)[C@@H](c1ccccc1)c1ccc2c(cnn2-c2ccc(F)cc2)c1
3 | > 5000 | 58 | 5.14 | Active | 74 | 65 | 12 | CC(C)(C)NC(=O)NCC(C)(C)[C@@H](c1ccccc1)c1ccc2c(cnn2-c2ccc(F)cc2)c1

Reference: ChEMBL document CHEMBL2424625, “Synthesis and structure-activity relationships of novel indazolyl glucocorticoid receptor partial agonists” (Bioorg Med Chem Lett, 2013)
